# Source: PubChem
# RGS4 inh = inhibitors of human RGS4 | HEK293 M3R/RGS4 inducible, Fluo-4 calcium flux; stronger effect = higher value; triggered by carbachol at its EC20 | P49798 | AID 463165 | hit rate 0.45% among 310,000 | B-score at 10 µM;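 active = B-score, a plate-corrected calcium signal, over three deviations above library mean, with baseline fluorescence within five deviations of library mean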;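 note: RGS4 expression induced by doxycycline in cells with stable M3 receptor; B-score is computed from the integrated fluorescence ratio over baseline after carbachol; higher B-score means a larger calcium signal and so more RGS4 inhibition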
# Target sequence (P49798 whole entry, looked up): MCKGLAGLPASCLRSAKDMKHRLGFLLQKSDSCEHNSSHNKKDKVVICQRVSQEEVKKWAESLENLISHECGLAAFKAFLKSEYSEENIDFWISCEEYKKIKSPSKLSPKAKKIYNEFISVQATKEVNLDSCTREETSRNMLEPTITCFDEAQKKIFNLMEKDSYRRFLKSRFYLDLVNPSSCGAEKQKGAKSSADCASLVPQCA
# MrgX1 antagonist = antagonists of human MrgX1 receptor | Q96LB2 | MRGX1-HEK293 calcium flux, Fluo-4, BAM8-22 antagonism; stronger effect = lower value | B-score at 10 µM | hit rate 1.3% among 310,000;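 active = calcium-response B-score plate-corrected more than 3 library SD below zero, starting fluorescence within 5 deviations, no agonist response on first addition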;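 note: peak minus trough fluorescence over baseline after final BAM8-22 challenge near maximal dose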
# Target sequence (Q96LB2 whole entry, looked up): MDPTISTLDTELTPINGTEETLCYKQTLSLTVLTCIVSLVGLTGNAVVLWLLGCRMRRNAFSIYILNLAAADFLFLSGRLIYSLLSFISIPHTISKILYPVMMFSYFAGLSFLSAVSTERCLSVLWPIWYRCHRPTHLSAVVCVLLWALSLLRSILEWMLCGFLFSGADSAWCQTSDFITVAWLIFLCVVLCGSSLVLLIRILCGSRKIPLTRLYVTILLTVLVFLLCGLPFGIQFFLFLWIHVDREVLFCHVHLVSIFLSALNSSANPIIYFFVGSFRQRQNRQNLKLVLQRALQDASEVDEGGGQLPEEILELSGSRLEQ
# RGS4 pot = potentiators or activators of RGS4; HEK293 M3R/inducible RGS4, carbachol calcium flux Fluo4; stronger effect = lower value; B-score at 10 µM; hit rate 0.92% among 310,000; AID 463111;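 active = B-score of the integrated calcium signal more than 4 SD below the library mean, with starting fluorescence not abnormally high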;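 note: negative B-score means reduced calcium response which marks RGS4 activation or potentiation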
#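 System – HEK293 FlpIn-TREx cells, stable M3R, doxycycline-inducible RGS4 · Reagent – ECmax carbachol challenge · Times – compound preincubation 20 min at room temperature before agonist · Technique – Fluo4 fluorescence kinetic imaging of calcium · Measure – B score of integrated Fluo4 ratio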
# MrgX1 agonist = activates human MrgX1 receptor signaling; Q96LB2; MrgX1-HEK293 cells, Fluo-4 calcium fluorescence, agonist mode; stronger effect = higher value; B-score at 10 µM; hit rate 0.44% among 310,000;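 active = calcium response B-score plate-corrected fluorescence ratio at least 3 library SD, with starting fluorescence B-score inside 5 SD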
#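 Material: MrgX1-expressing HEK293 cells / Dosing: compound as first of three additions / Incubation: overnight seeding, then 1 h dark dye loading / Signal: Fluo-4 NW calcium fluorescence / Evaluation: B-scored fluorescence response ratio / Benchmarks: positive and negative control wells on each plate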
# MrgX1 allo act = human MrgX1 positive allosteric modulation, primary screen | Q96LB2 | MrgX1-HEK293, Fluo-4 calcium flux, FDSS; stronger effect = higher value | B-score at 10 µM | hit rate 0.63% among 310,000;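 active = plate-corrected calcium response at least 3 library SD above typical, normal starting fluorescence, not activating the receptor alone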;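 note: compound read alongside a low EC10 to EC30 dose of BAM8-22 agonist; peak minus trough fluorescence over baseline measured at the second addition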
# RGS4 inh valid = RGS4 inhibitor validation; shares compounds with RGS4 inh; HEK293 M3R/RGS4, carbachol calcium Fluo-4 fluorescence; carbachol added at its EC20; 0 = buffer wells, 100 = carbachol control; calcium response, % at 10 µM; hit rate 65% among 1,700; AID 492999;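 active = duplicate-averaged calcium response above the buffer-only control mean plus 5 SD of those controls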;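 note: integrated fluorescence ratio F max minus min over baseline F0; higher response in RGS4-induced cells means RGS4 inhibition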
# M3R Ca ctr = checks RGS4 inhibitor effects in non-induced HEK293 M3R cells; shares compounds with RGS4 inh; carbachol calcium Fluo-4; submaximal (EC20) carbachol stimulus; buffer wells 0%, carbachol control wells 100%; activity (percent), % at 10 µM; hit rate 20% among 1,900; AID 493000; call rule not given here;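 note: RGS4 induction absent so cells express M3R without RGS4; higher means more calcium signal and flags a non-specific hit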
# RGS4 inh ctr2 = second RGS4 inhibitor counter-screen in uninduced cells lacking carbachol; calcium response (agonist-mode artifact), % at 10 µM; AID 493001; hit rate 22% among 1,900; HEK293 M3R/RGS4 non-induced, Fluo-4 calcium, no carbachol; normalised: buffer wells 0%, carbachol wells 100%; shares compounds with RGS4 inh;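 active = duplicate-averaged calcium rise in uninduced cells above buffer wells' mean plus 5 SD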
# * marks the source's active call; other numbers are inactive results; i = inactive; x = no result shown. In the library only some 3.5% were active in any assay of this set; here they are far more common.
SMILES,RGS4 inh,MrgX1 antagonist,RGS4 pot,MrgX1 agonist,MrgX1 allo act,RGS4 inh valid,M3R Ca ctr,RGS4 inh ctr2
O=C(C1CCCN(Cc2ccccc2[N+](=O)[O-])C1)N1CCCCC1 (centres undefined),i,i,i,i,i,x,x,x
CN1CC=C2C(C#N)=C(N)C(C#N)(C#N)[C@H](c3ccoc3)[C@H]2C1,i,i,i,i,i,x,x,x
COc1cc(-c2cc(C(=O)N(C)Cc3ccccc3)c3ccccc3n2)cc(OC)c1OC,i,i,i,i,i,x,x,x
Cc1ccc(/C=c2/sc3n(c2=O)CCCN=3)o1,5.3*,i,i,i,i,i,i,12%*
CC(=O)n1cc(C(C[N+](=O)[O-])SCCN)c2ccccc21 (centres undefined),4.7*,i,i,58*,i,55%*,i,34%*
COc1ccccc1N1CCN(C2CCCN(C(=O)CN3CCCC3=O)C2)CC1 (centres undefined),i,i,i,i,i,x,x,x
CCOC(=O)c1c(-c2ccc(C)o2)csc1NC(=S)NC(=O)N(C)C,21*,i,i,i,i,i,i,i
Cc1ccc(C(=O)CNc2ccc(Cl)cc2)cc1,i,i,i,i,i,x,x,x
CC(Oc1ccc(Cl)cc1Cl)C(=O)Nc1ccc(S(=O)(=O)Nc2cnc3ccccc3n2)cc1 (centres undefined),i,i,i,i,i,x,x,x
O=C(O)c1nn(CCOc2ccc(Cl)cc2Cl)c(=O)c2ccccc12,i,i,i,i,i,x,x,x
CCN(CC)c1ccc(/C=C2/C(=O)c3ccc(C(=O)O)cc3C2=O)cc1,x,i,x,i,i,x,x,x
N#Cc1c(-c2ccccc2)c(-c2ccccc2)nn(CC(=O)NNC(=O)Nc2ccccc2)c1=O,i,i,i,i,i,i,i,i
COC(=O)/C=C/C(=O)Nc1cccc(C(F)(F)F)c1,6.7*,i,i,i,i,13%*,44%*,i
COc1ccc(C(C[N+](=O)[O-])C2(c3ccc(OC)c(OC)c3)C(=O)c3ccccc3C2=O)cc1 (centres undefined),16*,i,i,i,i,60%*,37%*,i
CCCCCCN(C(=O)CCCCCN1C(=O)NC(c2ccc(-c3ccccc3)cc2)C(C(=O)OCc2ccccc2)=C1C)C(C(=O)NCCCC)c1ccccc1 (centres undefined),i,x,i,x,x,x,x,x
Cc1c(Cl)c([N+](=O)[O-])nn1CC(=O)NCc1ccc(Cl)cc1,i,i,i,i,i,x,x,x
Cc1ccc(C(=O)NNC(=O)Cn2ccc(C(F)(F)F)n2)o1,i,i,i,i,i,x,x,x
C#CCN1C(=O)S/C(=C/c2cc(C)n(CC)c2C)C1=O,i,i,i,i,i,x,x,x
CSc1nnc(C)c(/C=C/Nc2ccc(F)cc2F)n1,i,i,i,i,i,x,x,x
O=C(c1ccc(-c2ccccc2)cc1)C1CCCN(Cc2ccncc2)C1 (centres undefined),i,i,i,i,i,x,x,x
O=C(CN1C(=O)c2ccccc2C1=O)Oc1ccc(Cl)cc1,i,i,i,i,i,x,x,x
N#Cc1c(-c2ccccc2)c(-c2ccccc2)nn(CC(=O)NNC(=O)Nc2ccc(Cl)c(Cl)c2)c1=O,6.5*,i,i,i,i,28%*,i,i
CC(C)c1ccc(-c2nn(-c3ccccc3)cc2C2C(C#N)=C(N)OC3=C2C(=O)CC(C)(C)C3)cc1 (centres undefined),i,i,i,i,i,x,x,x
CC1CN(c2nn3c(=O)c4ccccc4nc3c3ccccc23)CC(C)O1 (centres undefined),i,i,i,i,i,x,x,x
CN(CCCC1CCCC1)C(=O)c1cc(COc2ccc(F)cc2F)on1,i,i,i,i,i,x,x,x
SMILES,RGS4 inh,MrgX1 antagonist,RGS4 pot,MrgX1 agonist,MrgX1 allo act,RGS4 inh valid,M3R Ca ctr,RGS4 inh ctr2
O=C1COc2ccc(C(=O)CCl)cc2N1,13*,i,i,i,i,66%*,58%*,9.5%*
Cc1[nH]n(-c2ccccc2)c(=O)c1C(C[N+](=O)[O-])c1ccc(Br)cc1 (centres undefined),8.4*,i,i,i,6.8*,32%*,51%*,28%*
COc1ccc(C2=Nn3c(nnc3-c3ccccc3OC)SC2)cc1OC,8.2*,i,i,i,i,20%*,34%*,i
O=C(/C=C/c1cccnc1)c1cc(F)ccc1O,5*,i,i,i,i,22%*,72%*,i
COc1ccc(CCNC(=O)CCOc2cc(C)ccc2C)cc1OC,i,i,i,i,i,x,x,x
CCOP(=O)(OCC)c1nc(-c2ccc(Br)cc2)oc1N1CCCCC1,i,i,i,i,i,x,x,x
O=C(Nc1ccc(Cl)cc1)Nc1cc([N+](=O)[O-])ccc1F,i,i,i,i,i,x,x,x
Oc1oc(-c2ccccc2)nc1/C=N/c1nccs1,i,i,i,i,i,x,x,x
CNc1nc(N)c([N+](=O)[O-])c(Nc2ccccc2OC)n1,11*,i,i,i,i,12%*,44%*,i
COc1ccc(C=C(C(C)=O)C(C)=O)cc1OC,18*,i,i,i,i,28%*,44%*,i
Cc1cc2cc(C=C(C#N)C#N)c(Cl)nc2cc1C,5.9*,i,i,36*,i,14%*,i,25%*
COc1ccccc1N(C(=O)CNC(=O)c1ccco1)C(C(=O)NC1CCCCC1)c1ccncc1 (centres undefined),i,i,i,i,i,x,x,x
CCc1noc(C)c1C(=O)N1CCN(S(=O)(=O)c2ccc(C)cc2)CC1,i,i,i,i,i,x,x,x
COc1cc(/C=N/Nc2ccc(Cl)cc2)ccc1OC(=O)c1cccs1,x,i,x,i,i,x,x,x
COc1ccc(N/C(=C(/C(Cl)=C(Cl)Cl)[N+](=O)[O-])n2nnc3ccccc32)cc1,i,i,i,i,i,x,x,x
COc1ccc(C(=O)NNC(=S)NC(=O)c2ccc(F)cc2)cc1Br,i,i,i,i,i,x,x,x
